What was measured:
[1] = molecular target: T1, Muscarinic acetylcholine receptor M2 (Rattus norvegicus, UniProt P10980); test: Binding affinity towards rat Muscarinic acetylcholine receptor M2 was determined
T1 sequence (P10980 whole entry): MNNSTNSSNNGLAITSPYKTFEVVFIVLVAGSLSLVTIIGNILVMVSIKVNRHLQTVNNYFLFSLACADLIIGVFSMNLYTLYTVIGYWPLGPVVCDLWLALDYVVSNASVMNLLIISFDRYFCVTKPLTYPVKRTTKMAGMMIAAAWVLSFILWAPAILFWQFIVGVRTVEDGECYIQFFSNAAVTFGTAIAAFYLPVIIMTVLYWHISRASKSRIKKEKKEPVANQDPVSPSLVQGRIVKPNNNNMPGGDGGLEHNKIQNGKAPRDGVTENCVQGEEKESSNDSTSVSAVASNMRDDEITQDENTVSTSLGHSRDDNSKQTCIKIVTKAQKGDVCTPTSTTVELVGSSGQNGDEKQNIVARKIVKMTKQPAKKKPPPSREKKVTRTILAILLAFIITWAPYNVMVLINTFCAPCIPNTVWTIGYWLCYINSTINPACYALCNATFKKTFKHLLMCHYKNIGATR

[2] = molecular target: T2, Muscarinic acetylcholine receptor M1 (Rattus norvegicus, UniProt P08482); test: Binding affinity towards rat Muscarinic acetylcholine receptor M1 was determined
T2 sequence (P08482 whole entry): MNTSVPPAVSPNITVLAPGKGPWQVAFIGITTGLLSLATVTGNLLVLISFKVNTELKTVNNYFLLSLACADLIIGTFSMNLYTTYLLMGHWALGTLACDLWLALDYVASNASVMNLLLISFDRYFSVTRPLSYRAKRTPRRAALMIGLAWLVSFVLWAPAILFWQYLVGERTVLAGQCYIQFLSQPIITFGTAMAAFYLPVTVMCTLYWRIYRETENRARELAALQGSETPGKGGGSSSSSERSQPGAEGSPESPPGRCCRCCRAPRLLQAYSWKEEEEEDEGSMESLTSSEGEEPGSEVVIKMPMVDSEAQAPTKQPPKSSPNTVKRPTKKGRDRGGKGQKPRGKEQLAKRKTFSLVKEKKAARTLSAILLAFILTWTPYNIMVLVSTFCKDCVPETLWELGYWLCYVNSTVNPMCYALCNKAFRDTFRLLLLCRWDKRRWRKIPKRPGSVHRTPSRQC

[3] = molecular target: Muscarinic acetylcholine receptor M3 (Rattus norvegicus) (UniProt P08483); test: Binding affinity towards Muscarinic acetylcholine receptor M3 was determined in rat pancreas
Rattus norvegicus [4] = organism: Rattus norvegicus; test: The Biodistribution of the antagonistic compound in male wistar rats, after 15 minutes of injection in the trachea expressed as (body weight-corrected) uptake value; type: organism-based; settings: in vivo, 0.25 h
Rattus norvegicus [5] = test: The Biodistribution of the antagonistic compound along with pretreated atropine (2.5 mg/kg) in male wistar rats after 15 minutes of injection in the pancreas expressed as (body weight-corrected) uptake value; type: organism-based; settings: in vivo, 0.25 h
Method in brief: (§1)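 Same protocol, except the pretreatment was saline containing atropine (0.5 mg/0.5 mL; 2.5 mg/kg) given i.v. 1 min before tail-vein injection of the radioligand (1.85-2.78 MBq in 0.4 mL saline) into pentobarbital-anaesthetized (60 mg/kg) male Wistar rats (240 g). Tissues removed at 15 min and counted ex vivo. Uptake is body-weight-corrected DAR = (cpm/g tissue)/(cpm injected/g body weight).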

Rattus norvegicus [6] = test: The Biodistribution of the antagonistic compound along with pretreated atropine (2.5 mg/kg) in male wistar rats after 15 minutes of injection in the plasma expressed as (body weight-corrected) uptake value; type: organism-based; settings: in vivo, 0.25 h; method in brief: as §1
Rattus norvegicus [7] = test: The Biodistribution of the antagonistic compound along with pretreated atropine (2.5 mg/kg) in male wistar rats after 15 minutes of injection in the red blood cells; Below limit of detection expressed as (body weight-corrected) uptake value; type: organism-based; settings: in vivo, 0.25 h; method in brief: as §1
Rattus norvegicus [8] = test: The Biodistribution of the antagonistic compound along with pretreated atropine (2.5 mg/kg) in male wistar rats after 15 minutes of injection in the spleen; type: organism-based; settings: in vivo, 0.25 h; method in brief: as §1
Rattus norvegicus [9] = test: The Biodistribution of the antagonistic compound along with pretreated atropine (2.5 mg/kg) in male wistar rats after 15 minutes of injection in the submandibular gland expressed as (body weight-corrected) uptake value; type: organism-based; settings: in vivo, 0.25 h; method in brief: as §1
Rattus norvegicus [10] = test: The Biodistribution of the antagonistic compound along with pretreated atropine (2.5 mg/kg) in male wistar rats after 15 minutes of injection in the testes expressed as (body weight-corrected) uptake value; type: organism-based, Testis; settings: in vivo, 0.25 h; method in brief: as §1
Rattus norvegicus [11] = test: The Biodistribution of the antagonistic compound along with pretreated atropine (2.5 mg/kg) in male wistar rats after 15 minutes of injection in the trachea expressed as (body weight-corrected) uptake value; type: organism-based; settings: in vivo, 0.25 h; method in brief: as §1
Rattus norvegicus [12] = organism: Rattus norvegicus; test: The Biodistribution of the antagonistic compound in male wistar rats, after 15 minutes of injection in the cerebellum expressed as (body weight-corrected) uptake value; Below limit of detection; type: organism-based; settings: in vivo, 0.25 h
Rattus norvegicus [13] = organism: Rattus norvegicus; test: The Biodistribution of the antagonistic compound in male wistar rats, after 15 minutes of injection in the cortex expressed as (body weight-corrected) uptake value; Below limit of detection; type: organism-based; settings: in vivo, 0.25 h
Rattus norvegicus [14] = organism: Rattus norvegicus; test: The Biodistribution of the antagonistic compound in male wistar rats, after 15 minutes of injection in the fat expressed as (body weight-corrected) uptake value; type: organism-based, Adipose tissue; settings: in vivo, 0.25 h
Rattus norvegicus [15] = organism: Rattus norvegicus; test: The Biodistribution of the antagonistic compound in male wistar rats, after 15 minutes of injection in the heart; type: organism-based; settings: in vivo, 0.25 h
Rattus norvegicus [16] = organism: Rattus norvegicus; test: The Biodistribution of the antagonistic compound in male wistar rats, after 15 minutes of injection in the intestine expressed as (body weight-corrected) uptake value; type: organism-based; settings: in vivo, 0.25 h
Rattus norvegicus [17] = organism: Rattus norvegicus; test: The Biodistribution of the antagonistic compound in male wistar rats, after 15 minutes of injection in the kidney expressed as (body weight-corrected) uptake value; type: organism-based; settings: in vivo, 0.25 h
Rattus norvegicus [18] = organism: Rattus norvegicus; test: The Biodistribution of the antagonistic compound in male wistar rats, after 15 minutes of injection in the lung expressed as (body weight-corrected) uptake value; type: organism-based; settings: in vivo, 0.25 h
Rattus norvegicus [19] = organism: Rattus norvegicus; test: The Biodistribution of the antagonistic compound in male wistar rats, after 15 minutes of injection in the muscle expressed as (body weight-corrected) uptake value; type: organism-based, Muscle tissue; settings: in vivo, 0.25 h
Rattus norvegicus [20] = organism: Rattus norvegicus; test: The Biodistribution of the antagonistic compound in male wistar rats, after 15 minutes of injection in the pancreas expressed as (body weight-corrected) uptake value; type: organism-based; settings: in vivo, 0.25 h
Rattus norvegicus [21] = organism: Rattus norvegicus; test: The Biodistribution of the antagonistic compound in male wistar rats, after 15 minutes of injection in the plasma expressed as (body weight-corrected) uptake value; type: organism-based; settings: in vivo, 0.25 h
Rattus norvegicus [22] = test: The Biodistribution of the antagonistic compound along with pretreated atropine (2.5 mg/kg) in male wistar rats after 15 minutes of injection in the bladder; type: organism-based, Urinary bladder/Urine; settings: in vivo, 0.25 h; method in brief: as §1
Rattus norvegicus [23] = test: The Biodistribution of the antagonistic compound along with pretreated atropine (2.5 mg/kg) in male wistar rats after 15 minutes of injection in the cerebellum; Below limit of detection; type: organism-based; settings: in vivo, 0.25 h; method in brief: as §1
Rattus norvegicus [24] = test: The Biodistribution of the antagonistic compound along with pretreated atropine (2.5 mg/kg) in male wistar rats after 15 minutes of injection in the cortex expressed as (body weight-corrected) uptake value; Below limit of detection; type: organism-based; settings: in vivo, 0.25 h; method in brief: as §1
Rattus norvegicus [25] = test: The Biodistribution of the antagonistic compound along with pretreated atropine (2.5 mg/kg) in male wistar rats after 15 minutes of injection in the fat expressed as (body weight-corrected) uptake value; type: organism-based, Adipose tissue; settings: in vivo, 0.25 h; method in brief: as §1
Rattus norvegicus [26] = test: The Biodistribution of the antagonistic compound along with pretreated atropine (2.5 mg/kg) in male wistar rats after 15 minutes of injection in the heart expressed as (body weight-corrected) uptake value; type: organism-based; settings: in vivo, 0.25 h; method in brief: as §1
Rattus norvegicus [27] = organism: Rattus norvegicus; test: Biodistribution of compound in male wistar rats, after 15 minutes of injection in the bladder expressed as (body weight-corrected) uptake value; type: ADME, organism-based, Urinary bladder/Urine; settings: in vivo, 0.25 h
Rattus norvegicus [28] = organism: Rattus norvegicus; test: The Biodistribution of the antagonistic compound in male wistar rats, after 15 minutes of injection in the red blood cells expressed as (body weight-corrected) uptake value; Below limit of detection; type: organism-based; settings: in vivo, 0.25 h
Rattus norvegicus [29] = organism: Rattus norvegicus; test: The Biodistribution of the antagonistic compound in male wistar rats, after 15 minutes of injection in the stomach expressed as (body weight-corrected) uptake value; type: organism-based; settings: in vivo, 0.25 h
Rattus norvegicus [30] = organism: Rattus norvegicus; test: The Biodistribution of the antagonistic compound in male wistar rats, after 15 minutes of injection in the submandibular gland expressed as (body weight-corrected) uptake value; type: organism-based; settings: in vivo, 0.25 h
Rattus norvegicus [31] = organism: Rattus norvegicus; test: The Biodistribution of the antagonistic compound in male wistar rats, after 15 minutes of injection in the testes expressed as (body weight-corrected) uptake value; type: organism-based, Testis; settings: in vivo, 0.25 h
Rattus norvegicus [32] = test: The Biodistribution of the antagonistic compound along with pretreated atropine (2.5 mg/kg) in male wistar rats after 15 minutes of injection in the intestine expressed as (body weight-corrected) uptake value; type: organism-based; settings: in vivo, 0.25 h; method in brief: as §1
Rattus norvegicus [33] = test: The Biodistribution of the antagonistic compound along with pretreated atropine (2.5 mg/kg) in male wistar rats after 15 minutes of injection in the kidney expressed as (body weight-corrected) uptake value; type: organism-based; settings: in vivo, 0.25 h; method in brief: as §1
Rattus norvegicus [34] = test: The Biodistribution of the antagonistic compound along with pretreated atropine (2.5 mg/kg) in male wistar rats after 15 minutes of injection in the liver expressed as (body weight-corrected) uptake value; type: organism-based; settings: in vivo, 0.25 h; method in brief: as §1
Rattus norvegicus [35] = test: The Biodistribution of the antagonistic compound along with pretreated atropine (2.5 mg/kg) in male wistar rats after 15 minutes of injection in the lung expressed as (body weight-corrected) uptake value; type: organism-based; settings: in vivo, 0.25 h; method in brief: as §1
Rattus norvegicus [36] = test: The Biodistribution of the antagonistic compound along with pretreated atropine (2.5 mg/kg) in male wistar rats after 15 minutes of injection in the muscle expressed as (body weight-corrected) uptake value; type: organism-based, Muscle tissue; settings: in vivo, 0.25 h; method in brief: as §1
Rattus norvegicus [37] = organism: Rattus norvegicus; test: The Biodistribution of the antagonistic compound in male wistar rats, after 15 minutes of injection in the liver expressed as (body weight-corrected) uptake value; type: organism-based; settings: in vivo, 0.25 h
Rattus norvegicus [38] = organism: Rattus norvegicus; test: The Biodistribution of the antagonistic compound in male wistar rats, after 15 minutes of injection in the spleen expressed as (body weight-corrected) uptake value; type: organism-based; settings: in vivo, 0.25 h
Rattus norvegicus [39] = test: The Biodistribution of the antagonistic compound along with pretreated atropine (2.5 mg/kg) in male wistar rats after 15 minutes of injection in the stomach expressed as (body weight-corrected) uptake value; type: organism-based; settings: in vivo, 0.25 h; method in brief: as §1

Muscarinic acetylcholine receptor M3 (Rattus norvegicus), sequence (P08483 whole entry, looked up): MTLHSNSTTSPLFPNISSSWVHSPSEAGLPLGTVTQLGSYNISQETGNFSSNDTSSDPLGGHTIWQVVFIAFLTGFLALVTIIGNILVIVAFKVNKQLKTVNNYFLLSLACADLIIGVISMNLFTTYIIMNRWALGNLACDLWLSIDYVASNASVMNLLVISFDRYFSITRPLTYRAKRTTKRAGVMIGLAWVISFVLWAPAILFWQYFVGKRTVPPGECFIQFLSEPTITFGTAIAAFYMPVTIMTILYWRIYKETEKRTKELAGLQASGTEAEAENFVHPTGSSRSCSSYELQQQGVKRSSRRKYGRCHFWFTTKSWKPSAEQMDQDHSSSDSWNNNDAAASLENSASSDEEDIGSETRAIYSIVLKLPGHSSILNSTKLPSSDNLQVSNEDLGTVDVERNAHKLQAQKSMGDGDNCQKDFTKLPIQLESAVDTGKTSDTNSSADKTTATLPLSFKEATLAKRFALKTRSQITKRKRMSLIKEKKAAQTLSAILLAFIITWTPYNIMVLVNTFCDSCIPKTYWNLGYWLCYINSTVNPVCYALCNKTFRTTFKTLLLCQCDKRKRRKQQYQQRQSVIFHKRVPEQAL

C[N+]12CCC(CC1)[C@@H](OC(=O)C(O)(c1ccccc1)c1ccccc1)C2
Ki [1]: 0.43 nM | Ki [2]: 0.13 nM | Ki [3]: 0.65 nM

C[N+]1(C)CCC(OC(=O)C(O)(c2ccccc2)C2CCCCC2)CC1.[I-] (racemic)
Uptake value (Rattus norvegicus [4]): 0.54 | Uptake value (Rattus norvegicus [5]): 0.34 | Uptake value (Rattus norvegicus [6]): 0.13 | Uptake value (Rattus norvegicus [7]): Not Active | Uptake value (Rattus norvegicus [8]): 0.18 | Uptake value (Rattus norvegicus [9]): 0.2 | Uptake value (Rattus norvegicus [10]): 0.11 | Uptake value (Rattus norvegicus [11]): 0.24 | Uptake value (Rattus norvegicus [12]): Not Active | Uptake value (Rattus norvegicus [13]): Not Active | Uptake value (Rattus norvegicus [14]): 0.5 | Uptake value (Rattus norvegicus [15]): 8.45 | Uptake value (Rattus norvegicus [16]): 3.39 | Uptake value (Rattus norvegicus [17]): 2.48 | Uptake value (Rattus norvegicus [18]): 0.67 | Uptake value (Rattus norvegicus [19]): 0.08 | Uptake value (Rattus norvegicus [20]): 1.97 | Uptake value (Rattus norvegicus [21]): 0.14 | Uptake value (Rattus norvegicus [22]): 9.72 | Uptake value (Rattus norvegicus [23]): Not Active | Uptake value (Rattus norvegicus [24]): Not Active | Uptake value (Rattus norvegicus [25]): 0.23 | Uptake value (Rattus norvegicus [26]): 0.16 | Uptake value (Rattus norvegicus [27]): 4.71 | Uptake value (Rattus norvegicus [28]): Not Active | Uptake value (Rattus norvegicus [29]): 1.62 | Uptake value (Rattus norvegicus [30]): 1.68 | Uptake value (Rattus norvegicus [31]): 0.07 | Uptake value (Rattus norvegicus [32]): 1.1 | Uptake value (Rattus norvegicus [33]): 1.49 | Uptake value (Rattus norvegicus [34]): 8.1 | Uptake value (Rattus norvegicus [35]): 0.14 | Uptake value (Rattus norvegicus [36]): 0.07 | Uptake value (Rattus norvegicus [37]): 6.27 | Uptake value (Rattus norvegicus [38]): 0.97 | Uptake value (Rattus norvegicus [39]): 0.45

Reference: ChEMBL document CHEMBL1130012 (J Med Chem, 1997)
